Experimental data from publication PMC3624906 (The Biochemical journal, 2012).

Legend:
GST-MIM-S1 (murine) = GST-MIM-S1 (murine) (UniProt Q8R1S4); experiment: pull-down
MIM-Myc [1] = target: T1, MIM-Myc (murine, UniProt Q8R1S4 1-759); experiment: pull-down
T1 sequence (looked up): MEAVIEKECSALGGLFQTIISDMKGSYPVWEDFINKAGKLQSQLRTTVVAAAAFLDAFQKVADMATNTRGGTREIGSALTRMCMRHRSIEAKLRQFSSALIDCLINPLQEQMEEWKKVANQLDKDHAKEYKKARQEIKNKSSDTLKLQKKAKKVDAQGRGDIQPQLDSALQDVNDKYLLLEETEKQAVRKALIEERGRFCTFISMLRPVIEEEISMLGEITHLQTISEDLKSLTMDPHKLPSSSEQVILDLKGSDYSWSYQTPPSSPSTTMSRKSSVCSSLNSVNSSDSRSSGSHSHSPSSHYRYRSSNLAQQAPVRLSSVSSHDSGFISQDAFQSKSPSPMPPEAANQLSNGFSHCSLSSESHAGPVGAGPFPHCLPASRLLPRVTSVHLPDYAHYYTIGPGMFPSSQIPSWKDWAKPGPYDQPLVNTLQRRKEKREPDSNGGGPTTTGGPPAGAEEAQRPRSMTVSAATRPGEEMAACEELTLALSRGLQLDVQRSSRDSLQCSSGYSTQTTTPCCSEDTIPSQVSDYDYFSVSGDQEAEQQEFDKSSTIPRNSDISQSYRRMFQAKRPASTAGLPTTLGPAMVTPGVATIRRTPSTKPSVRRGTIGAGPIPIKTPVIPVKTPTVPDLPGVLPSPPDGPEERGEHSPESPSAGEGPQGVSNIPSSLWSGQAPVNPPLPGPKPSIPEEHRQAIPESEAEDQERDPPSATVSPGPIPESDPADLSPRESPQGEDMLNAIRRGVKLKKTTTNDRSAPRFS

MIM-GFP = target: T2, MIM-GFP (murine, UniProt Q8R1S4 1-759); experiment: co-IP
T2 sequence (looked up): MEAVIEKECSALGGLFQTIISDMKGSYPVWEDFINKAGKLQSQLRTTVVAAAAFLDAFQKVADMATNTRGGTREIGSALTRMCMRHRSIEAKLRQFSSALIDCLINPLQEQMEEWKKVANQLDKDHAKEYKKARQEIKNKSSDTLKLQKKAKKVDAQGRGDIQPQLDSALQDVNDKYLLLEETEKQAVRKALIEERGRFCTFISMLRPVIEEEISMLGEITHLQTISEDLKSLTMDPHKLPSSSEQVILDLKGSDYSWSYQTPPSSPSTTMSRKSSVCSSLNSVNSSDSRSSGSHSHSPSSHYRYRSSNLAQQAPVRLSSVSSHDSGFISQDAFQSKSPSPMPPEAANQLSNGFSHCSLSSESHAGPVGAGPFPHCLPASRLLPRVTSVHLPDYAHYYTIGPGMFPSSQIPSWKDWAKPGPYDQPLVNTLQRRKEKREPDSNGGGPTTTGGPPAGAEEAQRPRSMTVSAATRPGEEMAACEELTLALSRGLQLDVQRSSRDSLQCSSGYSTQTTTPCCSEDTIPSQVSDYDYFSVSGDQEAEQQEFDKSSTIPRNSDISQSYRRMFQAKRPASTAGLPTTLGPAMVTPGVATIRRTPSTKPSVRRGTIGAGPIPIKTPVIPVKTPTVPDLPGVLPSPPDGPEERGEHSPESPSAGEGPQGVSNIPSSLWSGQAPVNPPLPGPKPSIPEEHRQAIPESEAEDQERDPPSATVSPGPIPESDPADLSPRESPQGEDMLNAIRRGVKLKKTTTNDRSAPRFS

MIM-Myc [2] = target: T1, MIM-Myc; experiment: co-IP
MIM-I-BAR-Myc = experiment: Pull-down of cell lysates with GST-MIM-S1/-S2, unbound MIM by Western blot; assay type: binding, murine; conditions: GST-tagged recombinant peptide, Western blot anti-Myc, in words
Summary of the method: (§1)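 GST-tagged test peptide made in DH5α (0.5 mM IPTG added at OD600 0.3–0.4, then 90 min). It was captured on glutathione Sepharose 4B (2 h, 4°C) and washed in PBS. 293T cells were transfected with the Myc-tagged MIM construct and lysed 48 h later. Lysates were precipitated with the bead-bound peptide at varying concentrations. Supernatant (unbound MIM) and washed pellets were analysed by SDS-PAGE/anti-Myc Western blot with chemiluminescence.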

MIM-Myc [3] = experiment: as above; assay type: binding, murine; conditions: GST-tagged recombinant peptide, Western blot anti-Myc, in words
Summary of the method: as §1

Molecule: MIM-I-BAR-Myc (domain or fragment)
- Kd (GST-MIM-S1 (murine)): 65 nM

B1: GST-MIM-S1 (domain or fragment, murine, UniProt Q8R1S4 18-89, looked up)
chain: TIISDMKGSYPVWEDFINKAGKLQSQLRTTVVAAAAFLDAFQKVADMATNTRGGTREIGSALTRMCMRHRSI
- Kd (MIM-Myc [1]): 110 nM
- IC50 (MIM-GFP): 213 nM

Molecule: AFQKVADMATNTRGGTREIGSALTRMCMRHRSI [MIM-S3]
- IC50 (MIM-Myc [2]): 140 nM

B2: GST-MIM-S1: recombinant GST-tagged form of peptide MIM-S1 (protein)
chain: TIISDMKGSYPVWEDFINKAGKLQSQLRTTVVAAAAFLDAFQKVADMATNTRGGTREIGSALTRMCMRHRSI
modifications: left off: GST, end not stated, kept
- pull-down of MIM-I-BAR-Myc from 293T lysates (MIM-I-BAR-Myc): able to precipitate effectively
- pull-down of MIM-Myc from 293T lysates (MIM-Myc [3]): able to precipitate effectively
